Laboratory results reported in ChEMBL document CHEMBL4304756, “Second-Generation Tryptamine Derivatives Potently Sensitize Colistin Resistant Bacteria to Colistin” (ACS Med Chem Lett, 2019).
The source made the active and inactive calls. The calls are words filed in the database; no cut-off is given here.

How the values were obtained:
Acinetobacter baumannii [1] = experiment: Potentiation of colistin-induced antibacterial activity against Acinetobacter baumannii 17978 harbouring mcr-1 gene assessed as reduction in colistin MIC at 5 uM incubated for 16 hrs by broth microdilution method (reference value: 16 ug/ml); type: functional; details: Acinetobacter baumannii, 17978, 16 h
How it was run: (§1)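 For the dose-response, colistin MIC was measured against mcr-1 plasmid-bearing E. coli, K. pneumoniae and A. baumannii while the adjuvant concentration was lowered stepwise (30, 15 μM, down to 5 μM). The aim was to find where the MIC rose above the 2 μg/mL CLSI susceptibility breakpoint.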

Klebsiella pneumoniae [2] = experiment: Potentiation of colistin-induced antibacterial activity against Klebsiella pneumoniae C3 assessed as reduction in colistin MIC at 7.5 uM incubated for 16 hrs by broth microdilution method (reference value: 512 ug/ml); type: functional; details: C3, 16 h
How it was run: (§2)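 Colistin MIC was measured against chromosomally colistin-resistant strains (K. pneumoniae B9, C3; A. baumannii 4106, among four strains) with adjuvant at fixed levels from 20 μM down to 7.5 μM. Fold reduction was reported against colistin alone, with the CLSI breakpoint taken as ≤2 μg/mL.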

Escherichia coli [3] = experiment: Potentiation of colistin-induced antibacterial activity against Escherichia coli YD626 assessed as colistin MIC at 50 uM incubated for 16 hrs by broth microdilution method (reference value: 1 ug/ml); type: functional; details: YD626, 16 h
Acinetobacter baumannii [4] = experiment: Potentiation of colistin-induced antibacterial activity against Acinetobacter baumannii 17978 assessed as colistin MIC at 50 uM incubated for 16 hrs by broth microdilution method (reference value: 2 ug/ml); type: functional; details: Acinetobacter baumannii, 17978, 16 h
Acinetobacter baumannii [5] = experiment: Antivirulence activity in Acinetobacter baumannii 4106 infected Galleria mellonella larvae model assessed as survival rate in presence of colistin at 50 mg/kg measured at 24 hrs interval over 4 days (reference value: 7 %); type: functional
How it was run: (§3)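 A. baumannii 4106 was given to Galleria mellonella larvae at 6 × 10^5 CFU, the lethal inoculum found by dose escalation. Larvae were treated with colistin 50 mg/kg, adjuvant 50 mg/kg, colistin plus adjuvant (50 mg/kg each), or tigecycline 100 mg/kg as positive control. Survival was scored out to day 4.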

Acinetobacter baumannii [6] = experiment: Potentiation of colistin-induced antibacterial activity against Acinetobacter baumannii 17978 harbouring mcr-1 gene assessed as colistin sensitization activity in presence of Tween 80 at 30 uM incubated for 16 hrs by broth microdilution method; type: functional, organism-based
How it was run: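 To exclude nonspecific aggregation, colistin resensitization of A. baumannii 17978+mcr-1 was run with adjuvant at 30 μM, with and without 0.01% Tween 80.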

Klebsiella pneumoniae [7] = experiment: Potentiation of colistin-induced antibacterial activity against Klebsiella pneumoniae 2210291 harbouring mcr-1 gene assessed as reduction in colistin MIC at 15 uM incubated for 16 hrs by broth microdilution method; type: functional, organism-based; how it was run: as §1
Acinetobacter baumannii [8] = experiment: Potentiation of colistin-induced antibacterial activity against Acinetobacter baumannii 3941 assessed as reduction in colistin MIC at 20 uM incubated for 16 hrs by broth microdilution method (reference value: 512 ug/ml); type: functional; details: Acinetobacter baumannii, 3941, 16 h
Escherichia coli [9] = experiment: Potentiation of colistin-induced antibacterial activity against Escherichia coli YD626 harbouring mcr-1 gene assessed as reduction in colistin MIC at 15 uM incubated for 16 hrs by broth microdilution method; type: functional, organism-based; how it was run: as §1
Acinetobacter baumannii [10] = experiment: Potentiation of colistin-induced antibacterial activity against Acinetobacter baumannii 4106 assessed as reduction in colistin MIC at 7.5 uM incubated for 16 hrs by broth microdilution method (reference value: 1024 ug/ml); type: functional; details: Acinetobacter baumannii, 4106, 16 h; how it was run: as §2
Acinetobacter baumannii [11] = experiment: Potentiation of colistin-induced antibacterial activity against Acinetobacter baumannii 4106 assessed as reduction in colistin MIC at 10 uM incubated for 16 hrs by broth microdilution method (reference value: 1024 ug/ml); type: functional; details: Acinetobacter baumannii, 4106, 16 h
Acinetobacter baumannii [12] = experiment: Potentiation of colistin-induced antibacterial activity against Acinetobacter baumannii 3941 assessed as reduction in colistin MIC at 10 uM incubated for 16 hrs by broth microdilution method (reference value: 512 ug/ml); type: functional; details: Acinetobacter baumannii, 3941, 16 h
Klebsiella pneumoniae [13] = experiment: Potentiation of colistin-induced antibacterial activity against Klebsiella pneumoniae 2210291 harbouring mcr-1 gene assessed as colistin MIC at 50 uM incubated for 16 hrs by broth microdilution method (reference value: 16 ug/ml); type: functional; details: Klebsiella pneumoniae, 2210291, 16 h
Acinetobacter baumannii [14] = experiment: Potentiation of colistin-induced antibacterial activity against Acinetobacter baumannii 17978 harbouring mcr-1 gene assessed as colistin sensitization activity at 30 uM incubated for 16 hrs by broth microdilution method; type: functional, organism-based
Acinetobacter baumannii [15] = experiment: Antivirulence activity in Acinetobacter baumannii 4106 infected Galleria mellonella larvae model assessed as survival rate at 50 mg/kg measured at 24 hrs interval over 4 days; type: functional; how it was run: as §3
Acinetobacter baumannii [16] = experiment: Potentiation of colistin-induced antibacterial activity against Acinetobacter baumannii 3941 assessed as reduction in colistin MIC at 7.5 uM incubated for 16 hrs by broth microdilution method (reference value: 512 ug/ml); type: functional; details: Acinetobacter baumannii, 3941, 16 h
Acinetobacter baumannii [17] = experiment: Potentiation of colistin-induced antibacterial activity against Acinetobacter baumannii 17978 harbouring mcr-1 gene assessed as colistin MIC at 50 uM incubated for 16 hrs by broth microdilution method (reference value: 16 ug/ml); type: functional; details: Acinetobacter baumannii, 17978, 16 h
Acinetobacter baumannii [18] = experiment: Potentiation of colistin-induced antibacterial activity against Acinetobacter baumannii 3941 assessed as reduction in colistin MIC at 15 uM incubated for 16 hrs by broth microdilution method (reference value: 512 ug/ml); type: functional; details: Acinetobacter baumannii, 3941, 16 h
Klebsiella pneumoniae [19] = experiment: Potentiation of colistin-induced antibacterial activity against Klebsiella pneumoniae 2210291 harbouring mcr-1 gene assessed as reduction in colistin MIC at 5 uM incubated for 16 hrs by broth microdilution method (reference value: 16 ug/ml); type: functional; details: Klebsiella pneumoniae, 2210291, 16 h; how it was run: as §1
Acinetobacter baumannii [20] = experiment: Potentiation of colistin-induced antibacterial activity against Acinetobacter baumannii 4106 assessed as reduction in colistin MIC at 20 uM incubated for 16 hrs by broth microdilution method (reference value: 1024 ug/ml); type: functional; details: Acinetobacter baumannii, 4106, 16 h
[21] = Cytotoxicity against mouse 4T1 cells assessed as reduction in cell viability incubated for 18 hrs by MTT assay; type: cell-based
How it was run: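 4T1 mouse mammary tumor cells exposed to compound for 18 h, alone or together with colistin at 1 μg/mL. Medium then aspirated and replaced with 0.5 mg/mL MTT in culture medium for colorimetric viability read-out. CT50 taken as the concentration giving 50% cell viability.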

Klebsiella pneumoniae [22] = experiment: Potentiation of colistin-induced antibacterial activity against Klebsiella pneumoniae C3 assessed as reduction in colistin MIC at 15 uM incubated for 16 hrs by broth microdilution method (reference value: 512 ug/ml); type: functional; details: C3, 16 h
Klebsiella pneumoniae [23] = experiment: Potentiation of colistin-induced antibacterial activity against Klebsiella pneumoniae B9 assessed as reduction in colistin MIC at 15 uM incubated for 16 hrs by broth microdilution method (reference value: 512 ug/ml); type: functional; details: B9, 16 h
Klebsiella pneumoniae [24] = experiment: Potentiation of colistin-induced antibacterial activity against Klebsiella pneumoniae C3 assessed as reduction in colistin MIC at 5 uM incubated for 16 hrs by broth microdilution method (reference value: 512 ug/ml); type: functional; details: C3, 16 h
Klebsiella pneumoniae [25] = experiment: Potentiation of colistin-induced antibacterial activity against Klebsiella pneumoniae B9 assessed as reduction in colistin MIC at 7.5 uM incubated for 16 hrs by broth microdilution method (reference value: 512 ug/ml); type: functional; details: B9, 16 h
Klebsiella pneumoniae [26] = experiment: Potentiation of colistin-induced antibacterial activity against Klebsiella pneumoniae 2210291 assessed as colistin MIC at 50 uM incubated for 16 hrs by broth microdilution method (reference value: 1 ug/ml); type: functional; details: Klebsiella pneumoniae, 2210291, 16 h

**Q.** For O=C(NCCc1c[nH]c2ccc(Br)cc12)Nc1cc(Cl)c(Br)c(Cl)c1, which MIC (Acinetobacter baumannii [1]) is on record?
**A.** 1 µg/mL

**Q.** And the MIC (Klebsiella pneumoniae [2])?
**A.** 2 µg/mL

**Q.** And the MIC (Escherichia coli [3])?
**A.** 0.25 µg/mL

**Q.** And the MIC (Acinetobacter baumannii [4])?
**A.** 0.5 µg/mL

**Q.** And the Activity (Acinetobacter baumannii [5])?
**A.** 47%

**Q.** What about the Activity (Acinetobacter baumannii [6]) of the same molecule?
**A.** Active

**Q.** What about the Activity (Klebsiella pneumoniae [7]) of the same molecule?
**A.** Active

**Q.** What about the MIC (Acinetobacter baumannii [8]) of the same molecule?
**A.** 2 µg/mL

**Q.** What about the Activity (Escherichia coli [9]) of the same molecule?
**A.** Active

**Q.** And the MIC (Acinetobacter baumannii [10])?
**A.** 1 µg/mL

**Q.** And the MIC (Acinetobacter baumannii [11])?
**A.** 1 µg/mL

**Q.** What about the MIC (Acinetobacter baumannii [12]) of the same molecule?
**A.** 4 µg/mL

**Q.** What about the MIC (Klebsiella pneumoniae [13]) of the same molecule?
**A.** 0.5 µg/mL

**Q.** What about the Activity (Acinetobacter baumannii [14]) of the same molecule?
**A.** Active

**Q.** What about the Activity (Acinetobacter baumannii [15]) of the same molecule?
**A.** 0%

**Q.** And the MIC (Acinetobacter baumannii [16])?
**A.** 16 µg/mL

**Q.** And the MIC (Acinetobacter baumannii [17])?
**A.** 0.5 µg/mL

**Q.** And the MIC (Acinetobacter baumannii [18])?
**A.** 4 µg/mL

**Q.** What about the MIC (Klebsiella pneumoniae [19]) of the same molecule?
**A.** 2 µg/mL

**Q.** What about the MIC (Acinetobacter baumannii [20]) of the same molecule?
**A.** ≤ 0.5 µg/mL

**Q.** And the CC50 at 18 h [21]?
**A.** 94.1 µM

**Q.** And the MIC (Klebsiella pneumoniae [22])?
**A.** 0.5 µg/mL

**Q.** What about the MIC (Klebsiella pneumoniae [23]) of the same molecule?
**A.** ≤ 0.25 µg/mL

**Q.** And the MIC (Klebsiella pneumoniae [24])?
**A.** 4 µg/mL

**Q.** And the MIC (Klebsiella pneumoniae [25])?
**A.** ≤ 0.25 µg/mL

**Q.** What about the MIC (Klebsiella pneumoniae [26]) of the same molecule?
**A.** 0.5 µg/mL
